Shown are actives, neighbours in structure and some others; about 11% of the full set was active somewhere.
D1 allo mod: allosteric modulators of human D1 dopamine receptor. P21728. HEK293 D1, CRE-luciferase, dopamine EC30 potentiation; actives deviate in either direction. B-score at 10 µM. 5.9% of 58,000 active. AID 641;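 active means luminescence count or its row- and column-corrected plate score outside the 99.7% band of the plate's sample wells, on either side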
Target sequence (P21728 whole entry, looked up): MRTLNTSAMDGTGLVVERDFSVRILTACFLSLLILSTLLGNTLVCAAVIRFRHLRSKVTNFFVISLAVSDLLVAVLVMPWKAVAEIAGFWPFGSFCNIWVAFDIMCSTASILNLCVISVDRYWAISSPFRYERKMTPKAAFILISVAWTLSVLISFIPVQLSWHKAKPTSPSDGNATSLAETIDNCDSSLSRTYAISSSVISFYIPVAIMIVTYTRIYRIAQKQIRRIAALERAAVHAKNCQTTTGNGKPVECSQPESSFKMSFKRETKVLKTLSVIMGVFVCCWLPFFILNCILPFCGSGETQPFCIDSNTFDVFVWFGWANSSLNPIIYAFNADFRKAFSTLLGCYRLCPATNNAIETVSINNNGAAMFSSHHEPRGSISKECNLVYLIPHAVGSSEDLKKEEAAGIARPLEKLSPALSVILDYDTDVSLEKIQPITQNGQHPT
RORa activator: activates the human nuclear receptor RORA. P35398. CHO-K1 Gal4-RORA LBD luciferase reporter, luminescence; percent increase over mock-subtracted basal signal. activation, % at 10 µM. 1.5% of 65,000 active. AID 560;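 active means activation above the mean of all tested compounds plus 3 SD, cut at about 49% in these data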;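 further: 0% = DMSO-treated RORA cells and 100% = added signal equal to DMSO minus mock-transfected cells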
Htt clearance: mutant huntingtin protein clearance; HeLa Exon1htt(103Q)mCFP, aggregate imaging; zero = plate's median compound well; inhibition, % at 1.5 µM; 0.42% of 47,000 active; AID 853;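 active means inhibition of aggregate fluorescence above about 70%, also judged a hit by eye on the cell image, limit read from the data, passing the limit was not always enough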;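 further: cells exposed to compound for three days before fixation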
M1 antagonist: M1 muscarinic receptor (rat) antagonism; P08482; CHO-M1 cells, Fluo-4 calcium, ACh EC80 antagonist mode; active compounds read low; B-score at 10 µM; 3.4% of 64,000 active; AID 628;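 active means calcium fluorescence response, raw or row-and-column corrected B-score, differing from the plate sample mean either way at a set confidence level, mostly lower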
M1 agonist: activates the M1 muscarinic receptor | CHO-M1 cells, Fluo-4 calcium fluorescence, agonist mode; active compounds read high | 3% of 64,000 active | B-score at 10 µM;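 active means fluorescence rise, raw or as B-score row- and column-corrected plate score, outside the 99.7% band of its plate's samples, either direction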
SF1 activator: activates the human nuclear receptor SF-1; AID 522; activation, % at 10 µM; Q13285; CHO-K1 Gal4-SF-1 LBD luciferase reporter; % increase over DMSO SF-1-specific signal; 1.9% of 65,000 active;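 active means activation above the mean activation of all tested compounds plus 3 SD, cut at about 50% in these data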
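Test system: CHO-K1 cells co-transfected with Gal4 DBD–human SF-1 LBD, 5xGal4 luciferase reporter. Quantity: 4,000 cells per well. Compound: 10 µM only. Incubation: compound added 1 h post-seeding, 20 h exposure at 37 °C, 5% CO2. Detection: SteadyLite luciferase luminescence. Replication: one test per compound.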
M1 antag conf: M1 muscarinic receptor (rat) antagonism, confirmed; shares compounds with M1 antagonist; CHO-M1 cells, Fluo-4 calcium, ACh EC80 antagonism; active compounds read low; calcium response (max-min fluorescence) at 10 µM; 43% of 1,700 active; AID 677;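 active means calcium response below the same-plate mean of wells given acetylcholine alone at its 80%-effect dose, minus 3 SD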;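 further: raw fluorescence intensity difference in arbitrary instrument units and not normalized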
mGluR4 antag: acts on human mGluR4 in M1 antagonist selectivity test. shares compounds with M1 antagonist. fluorescence response (max-min) at 10 µM. AID 678. 0.9% of 1,700 active. CHO-mGluR4 calcium flux, Fluo-4 fluorescence, glutamate EC80; active compounds read low;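 active means fluorescence response below the plate's average for near-maximal glutamate wells, less 3 SD of those wells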;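 further: raw unnormalized fluorescence span taken in the window right after glutamate addition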
Numbers without * were called inactive; ? = inconclusive; . = no result shown.

SMILES	D1 allo mod	RORa activator	Htt clearance	M1 antagonist	M1 agonist	SF1 activator	M1 antag conf	mGluR4 antag
COC(=O)c1ccc(CSc2nnnn2C)o1	0.77	-2	.	-3.1*	-0.45	-6	399*	257
COc1cccc(CNC(=O)C2CCC(CNS(=O)(=O)c3cccc4nsnc34)CC2)c1 (configuration not stated)	.	.	-31	.	.	.	.	.
OCC1CCCN(Cc2ccc(-c3ccccc3)cc2)C1 (configuration not stated)	-0.77	11	.	-2.9*	-0.29	3	392*	263
O=C(COc1ccc(-n2cnnn2)cc1)NC1CCCCC1	-0.33	-5	.	0.17	-0.065	-1	.	.
CCN(CC)Cc1cc2ccccc2c2c1COC2	-0.16	1	.	-2.3*	-0.16	21	473*	207
Cc1cc(C)c2cc(CN(Cc3cccnc3)C(=O)c3ccc(F)cc3)c(Cl)nc2c1	.	.	4	.	.	.	.	.
NS(=O)(=O)c1ccc(CCNC(=O)C2CCCN2C(=O)OCc2ccccc2)cc1 (configuration not stated)	-0.4	-13	22	1.1	-0.0068	3	.	.
CSc1nc(N(CCO)CCO)c2sc3nc(-c4ccco4)c4c(c3c2n1)CCC4	2.1	-10	.	-3.9*	-0.89	-7	524	273
N=c1c2c(n(Cc3ccc(Cl)c(Cl)c3)c3c1CCC3)CCCC2	-3.4	17	15	-2.4*	-0.35	-7	433*	236
O=C(C(Cc1ccccc1)n1cccc1)N1CCN(c2ncccn2)CC1 (configuration not stated)	0.63	-18	.	0.66	-0.31	-12	.	.
Clc1ccc(CN2C3=NCCN3c3ccccc32)cc1Cl	-1.5	-1	.	-3.2*	-1.5	-5	399*	247
O=C1CC(c2ccco2)CC(O)=C1C=NCC1CCNCC1 (configuration not stated)	1.3	-32	.	-3.8*	-0.012	1	462*	226
Cc1c(C(=O)NCc2cccnc2)oc2ccc(S(=O)(=O)N3CCCCCC3)cc12	-0.52	14	.	-1.6*	-0.73	-14	617	268
c1ccc2c(c1)N1CCN=C1N2CCN1CCCCC1	1	-14	-22	-0.82	0.12	-1	.	.
O=C(NC1CCN(Cc2ccccc2)CC1)C1CCCN(c2nnc(-n3cccc3)s2)C1 (configuration not stated)	-0.53	-13	.	-3.3*	-0.65	13	260*	194
COC(=O)c1cc2ccsc2n1Cc1nc(-c2ccc(OC)cc2)oc1C	0.35	-25	-128	-5.5*	-0.95	0	474*	240
CC1(C)CC(=O)C2=C(C1)Nc1ccccc1NC2c1ccccn1 (configuration not stated)	-0.59	-16	.	-0.0031	0.52	-9	.	.
Cc1onc(-c2ccccc2Cl)c1C(=O)Nc1nnc(C(C)C)s1	.	20	.	-2.2*	-0.16	9	377*	190
Cn1c(=O)n(CCOc2ccccc2Cl)c2ccccc21	0.19	37	.	-3.5*	1.1	71*	392*	214
O=C(NCCSCc1ccccc1)c1cc(S(=O)(=O)N2CCOCC2)ccc1F	-0.26	-4	.	0.46	-1.5	-4	.	.
COc1ccc(CCNC(=O)CSc2nncn2N)cc1OC	0.14	4	-32	-0.12	0.23	10	.	.
Cc1nc(NC(=O)CSc2nc3cccnc3n2C2CCCCC2)sc1C	1.6	-13	17	-0.24	-1.5	-12	.	.
COC(=O)c1[nH]c2ccc(C)cc2c1NC(=O)CCN1CCN(Cc2ccc3c(c2)OCO3)CC1	0.75	5	18	-20*	-0.024	-11	38*	226
CCn1c(SCC(N)=O)nnc1-c1cc2c(C)nn(-c3ccccc3)c2s1	1.7	-15	.	-2.7*	0.75	-3	489	160*
CCOC(=O)N1CCN(C(=O)c2ccc3c(=O)n(Cc4ccc(OC)cc4)c(=S)[nH]c3c2)CC1	-0.038	2	14	-1.7	1.8	-6	.	.
SMILES	D1 allo mod	RORa activator	Htt clearance	M1 antagonist	M1 agonist	SF1 activator	M1 antag conf	mGluR4 antag
O=C1CC(C(=O)O)C2(CCCC2)O1 (configuration not stated)	.	.	20	.	.	.	.	.
Fc1ccc(CSc2nnc(-c3cccs3)o2)cc1	-0.17	25	.	0.13	0.8	43	.	.
COC(=O)C(C)Sc1nc(-c2ccc(OC)cc2)nc2c1c(=O)n(C)c(=O)n2C (configuration not stated)	0.016	-3	.	0.24	0.16	2	.	.
CCCN1C2CCCC1CC(NC(=O)c1ccccc1F)C2 (configuration not stated)	-2.1	-10	66	-3.7*	-1.2	-2	567	236
CC(OCC(O)CN(C)CCOc1ccccc1)c1ccc(Cl)cc1 (configuration not stated)	-0.87	-13	33	-2*	0.21	5	511*	203
C=CCN1N=C(c2ccc(Cl)s2)CSC1=O	.	.	20	.	.	.	.	.
COc1ccc(OC)c(C2SCCN2S(=O)(=O)c2cccc(C(F)(F)F)c2)c1 (configuration not stated)	-0.32	-4	.	0.52	0.48	-8	.	.
Cc1cc(/C=C(/C#N)c2cccc(F)c2)c(C)n1-c1cccnc1	0.53	14	.	-5*	-0.3	9	555	186
CN(C)C(=O)N1CCC(C(=O)NCC2CCCO2)CC1 (configuration not stated)	-1	11	13	-0.046	-0.81	10	.	.
CCN(CC)CCOC(=O)c1cccc(Br)c1	-0.11	0	?	-4.4*	0.17	-5	472*	267
O=C(c1cccs1)N1CCN(C2CCN(Cc3ccccc3)CC2)CC1	0.14	-13	.	-4.8*	-1.5	5	443*	276
CCOc1ccc2nc3c(cc2c1)CN(CCCO)C(=NCCOC)S3	0.018	-23	.	0.094	0.88	6	.	.
O=C(NCCc1ccccc1)C1CCN(S(=O)(=O)N2CCCC2)CC1	1.2	-12	.	0.28	-0.17	-8	.	.
OC1(c2ccccc2F)CCN(Cc2nnnn2CCc2ccccc2)CC1	0.33	18	.	0.36	0.64	6	.	.
O=C(OCC1CCCN2CCCCC12)c1ccc2c(c1)OCO2 (configuration not stated)	-0.27	-13	.	-4.8*	0.51	-13	448	196
O=c1cc(CSc2nnnn2-c2ccccc2)nc2nc[nH]n12	-0.58	3	.	-2.1*	-0.062	9	626	258
COC(=O)C1CCN(C(=O)COC(=O)CC(NC(N)=O)c2ccc(Cl)cc2)CC1 (configuration not stated)	0.42	-11	.	0.12	0.18	16	.	.

High-throughput results as filed in PubChem.
